bCat KO growth: beta-catenin-lacking colon tumor cell growth suppression. HCT116 beta-catenin knockout viability, CellTiter-Glo, 60 h; active compounds read low. viability, % at 10 µM. actives 1.5% (n = 140,000). AID 818;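 active = viability at or under a set limit, the compound median less 4 SD, cut at about 6% in these data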;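 note: 0% = Hyamine 1622 control at 20 µM and 100% = untreated cell control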
Fibroblast inh: blocks proliferation of human lung fibroblasts. AID 719. actives 1.1% (n = 85,000). LL 47 human lung fibroblast viability, ATP luminescence; active compounds read low. viability, % at 10 µM;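 active = viability at or below 50% in the single dose screen; inactive = viability above 50%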;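 note: compound exposure lasted 72 h before the ATP readout; 100% = median luminescence of untreated cell-only wells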
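Signal: luminescent ATP detection, CellTiter-Glo; assay system: LL 47 human lung fibroblasts; input: 1,150 cells/well; incubation: overnight cell rest, 72 h compound treatment at 37 °C; measure: % viability versus median cells-only luminescence; medium: IMEM growth medium with 15% fetal bovine serum; dosing: compound addition at 0.1% DMSO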
HCT116 PTEN-null: PTEN-deleted cell growth suppression. HCT116 PTEN-null viability, CellTiter-Glo, 60 h; active compounds read low. viability, % at 10 µM. actives 1.2% (n = 140,000). AID 827;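 active = viability at or below a set limit, 4 SD under the median of all tested compounds, cut at about 3.7% in these data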;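 note: PTEN knockout HCT116 line with beta catenin targeted HCT116 as companion control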
H69AR inhibit: blocks growth of human H69AR lung tumor cells; H69AR lung tumor viability, ATP luminescence, 72 h; active compounds read low; viability, % at 10 µM; actives 6% (n = 85,000); AID 598;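 active = viability at or below 40%; inactive = viability above 40%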;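 note: multidrug resistant small cell line overexpressing MRP-1 efflux transporter; 100% = mean luminescence of untreated control wells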
HUVEC prolif 384: human endothelial cell proliferation inhibition; HUVEC proliferation, CellTiter-Glo luminescence, 72 h; active compounds read low; viability, % at 10 µM (by protocol); actives 1.1% (n = 86,000);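 active = viability at or below 30%; inactive = viability above 30%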;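 note: 100% = median luminescence of DMSO-only cell control wells on each plate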
Starred values were filed as active, the others as inactive; / = no result shown. The full list was thinned out, with hits kept by preference.

SMILES	bCat KO growth	Fibroblast inh	HCT116 PTEN-null	H69AR inhibit	HUVEC prolif 384
COc1ccc(C(=O)Nc2ccc(Cl)cc2C(=O)N2CCCC(C)C2)cc1 (stereo not drawn)	80	/	80	/	/
CCOC(=O)c1ccccc1NC(=O)CN(c1ccccc1)S(=O)(=O)N(C)C	65	98	70	38*	81
COc1cccc(C(=O)Oc2ccccc2/C=C\C(=O)c2cc3ccccc3o2)c1	2.2*	/	1.1*	/	/
Cc1ccc(C(=O)C(OC(=O)CN2C(=O)c3ccccc3C2=O)c2ccccc2)cc1C (stereo not drawn)	97	/	103	/	/
CCC(C)/C(C)=N/NC(=O)c1ccc(CSc2nc3ccccc3s2)cc1 (stereo not drawn)	78	/	73	/	/
Cc1ccc2nc(-c3ccc(NC(=O)CSc4ccccc4)cc3)[nH]c2c1	3.2*	/	8	/	/
CCN(CC)c1ccc(/C=N/NC(=S)NCc2ccccc2)c(O)c1	20	/	15	/	/
Cc1ccc(-n2nc(C(=O)N3CCN(C)CC3)c3c4ccccc4n(C)c3c2=O)cc1	/	97	/	82	89
CCCCCCCC(=O)Nc1ccc(C(=O)N/N=C/c2cccc([N+](=O)[O-])c2)cc1	1.5*	/	1.7*	/	/
Cc1ccc(-n2nc(C)c3c(C)c(CCC(=O)NCc4ccco4)c(C)nc32)cc1	78	100	68	42	87
CCN(CC)C(=O)Cn1nc(-c2ccccc2O)nc1SCC(=O)Nc1ccc(OC)cc1	84	93	75	35*	78
CCN(CC)c1ccc(NC(=O)COC(=O)c2ccc3ccccc3n2)cc1	98	99	96	93	95
Cn1c(C(C#N)C(=O)Cc2cccc3ccccc23)nc2ccccc21 (stereo not drawn)	82	75	83	63	73
O=C(CCNc1ccc(F)c(Cl)c1)c1ccco1	2.2*	96	20	1.8*	71
CC(C)Oc1ccc(C(=O)Nc2ccc(Cl)c(S(=O)(=O)Nc3ccc(Cl)cc3)c2)cc1	3.1*	/	3.1*	/	/
CCOC(=O)c1c(NC(=O)CN2CCCCC2)sc2c1CCC(C=O)=C2Cl	62	/	33	/	/
COc1ccc(Br)cc1CNc1ccc(O)cc1	83	100	66	36*	88
CC1=C(C)/C(=N\OS(=O)(=O)c2ccccc2)C=CC1=O	34	3.5*	17	1.5*	3.8*
Cc1cccc(CSc2nnc(-c3cccs3)n2Cc2ccco2)c1	80	102	68	90	92
COC(=O)c1sc(NC(=O)CSc2nc3cccnc3n2C2CCCCC2)nc1C	84	89	91	20*	56
CCNC(=S)N/N=C/c1cn(Cc2ccc(F)cc2)c2ccccc12	96	/	102	/	/
Cn1c(=O)c2c3c(sc2n2c(SCc4ccccc4)nnc12)CCCC3	86	/	83	/	/
CCNC(=S)N(CCc1ccccc1C)Cc1cc2cc(OC)c(OC)cc2[nH]c1=O	78	/	87	/	/
CC(Oc1ccc(Cl)cc1Cl)c1nc(-c2ccc(NC(=O)c3cccnc3)cc2)no1 (stereo not drawn)	15	87	11	6.3*	72
CC(C)(C)C(=O)n1nc(-c2ccccc2)oc1=O	89	/	99	/	/
SMILES	bCat KO growth	Fibroblast inh	HCT116 PTEN-null	H69AR inhibit	HUVEC prolif 384
COc1ccccc1/C=C/C(=O)OCC(=O)Nc1cc(C(F)(F)F)ccc1N1CCOCC1	48	/	60	/	/
CCn1c(Sc2nc(C)nc3scc(-c4cccs4)c23)n[nH]c1=O	26	63	23	2.8*	81
CCC1=NNc2cccc3c(OC)ccc1c23	78	3.8*	72	98	21*
CCCn1c(NC(=O)c2ccc(Br)cc2)nc2ccccc21	63	66	62	32*	74
COC(=O)COc1ccc(S(=O)(=O)NCc2ccncc2)cc1	1.1*	90	84	91	93
CCCN(CCC)C(=O)CC(c1ccccc1)c1cc(Br)ccc1O (stereo not drawn)	84	80	72	3.5*	66
CC(=O)Nc1ccc(S(=O)(=O)N2CCN(c3nc(NC4CCCC4)c4ccccc4n3)CC2)cc1	1.5*	85	1.5*	1.4*	11*
CN(CC1CCCO1)S(=O)(=O)c1ccc(C(=O)Nc2nc(-c3ccccn3)cs2)cc1 (stereo not drawn)	3.9*	42*	8	55	45
COc1ccc2cc3cc(C(=O)NCCN4CCN(c5ccccc5F)CC4)oc3nc2c1	34	94	26	75	53
CCCCn1c(-c2nonc2N)nc2ccccc21	64	84	57	30*	82
CCN1c2ccccc2-c2nc3ccccc3n2C1c1cccs1 (stereo not drawn)	74	/	71	/	/
Cc1ccc(C(=O)C2CCN(CC(=O)Nc3nc(C)cs3)CC2)cc1	64	/	70	/	/
CN(C)C(=O)c1ccc2c(c1[N+](=O)[O-])C(=O)c1ccccc1C2=O	2.0*	/	1.7*	/	/
NC1=NC(=O)/C(=C/c2c(OS(=O)(=O)c3ccc(Cl)cc3)ccc3ccccc23)S1	89	/	97	/	/
COc1cc(OC)cc(C(=O)Nc2nc3ccccc3[nH]2)c1	48	74	52	30*	77
Cc1nc2ccccc2nc(C)c1=NO	82	93	99	27*	95
Cc1cnc(NC(=O)CSc2nnc(Cc3ccccc3)n2C)s1	104	92	114	84	89
O=c1c2ccccc2nc2c3ccccc3c(NCc3ccco3)nn12	68	94	66	74	82
Cn1c(=O)c2c(ncn2CC(O)CO)n(C)c1=O (stereo not drawn)	102	89	96	97	98
OC(CN1CCN(c2ccccc2)CC1)c1ccc2c(c1)CCN2 (stereo not drawn)	92	93	93	63	90
Cn1c(C(=O)N2CCCC(C(=O)NCc3cccs3)C2)cc2sccc21 (stereo not drawn)	85	93	90	88	89
O=c1c2c(nc3c(-c4ccccc4)c[nH]n13)CCCC2	89	79	111	58	83
C#CCn1c(=NC(=O)c2ccc(Cl)s2)sc2cccc(OC)c21	4.4*	61	5	1.5*	44
CCCOC(=O)c1ccc(Oc2cn[nH]c2-c2ccc(OCC)cc2O)cc1	55	96	54	2.7*	9.5*
CCOc1ccc(C2Nc3ccc4ccccc4c3-c3c2c(=O)oc2ccccc32)cc1 (stereo not drawn)	2.7*	/	4	/	/
Cc1ccc(N=C2NC(=O)/C(=C/c3cn(C)c4ccccc34)S2)cc1C	55	/	52	/	/
O=C(O)c1ccc(NS(=O)(=O)c2cc(Cl)ccc2Cl)cc1	94	93	86	103	81
Cc1ccc(NC(=O)NC2CCN(CC(=O)Nc3nccs3)CC2)cc1	103	100	112	75	98

High-throughput results as filed in PubChem.
